# Experimental data published in ChEMBL document CHEMBL5724801, “EUbOPEN Chemogenomics Library - Multiplex” (2024).
# Where “and” joins values, the source holds several entries; their conditions need not be identical. Equal values may be shown once.
# Test system: HEK-293T
# Experiment: Multiplex assay against HEK293T
# Assay type: toxicity, cell-based
# Conditions: human
# Procedure, shortened: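 Live cells were stained at seeding with Hoechst33342, BioTracker Green Microtubule Cytoskeleton Dye, MitoTracker Red and Annexin V Alexa Fluor 680, then imaged on a CQ1 microscope at 37°C and 5% CO2 after compound addition. CellPathfinder machine-learning gating split cells into Hoechst high-intensity objects or normal cells. Normal cells were split into healthy, pyknosed or fragmented nuclei, and pyknosed cells into mitotic or apoptotic. Tubulin, mitochondrial-mass and membrane-permeability phenotypes are per cents of healthy-nucleus cells.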
# [1] = 12 h, 1 µM, compound concentration 1 uM
# [2] = 12 h, 10 µM, compound concentration 10 uM
# [3] = 24 h, 1 µM, compound concentration 1 uM
# [4] = 24 h, 10 µM, compound concentration 10 uM
# [5] = 48 h, 1 µM, compound concentration 1 uM
# [6] = 48 h, 10 µM, compound concentration 10 uM
smiles,measurement,setting,value
CC(/C=C1\SC(=S)N(CCCC(=O)Nc2ccc(C(=O)O)c(O)c2)C1=O)=C\c1ccccc1,Population Apoptotic (%),[1],34% and 50%
same,Population Fragmented Nuclei (%),[1],6%
same,Population Healthy Nuclei (%),[1],81% and 84%
same,Population Hoechst High Intensity Objects (%),[1],6%
same,Population Membrane Permeable-Phenotype (%),[1],0%
same,Population Mitochondria Different-Phenotype (%),[1],41% and 62%
same,Population Mitotic Cells (%),[1],65% and 50%
same,Population Normal (%),[1],93%
same,Population Pyknosed Nuclei (%),[1],11% and 8%
same,Population Tubulin-Different-Phenotype (%),[1],31% and 20%
same,Total Cell Count,[1],422 and 389
same,Population Apoptotic (%),[2],43% and 51%
same,Population Fragmented Nuclei (%),[2],5%
same,Population Healthy Nuclei (%),[2],76% and 79%
same,Population Hoechst High Intensity Objects (%),[2],7%
same,Population Membrane Permeable-Phenotype (%),[2],0%
same,Population Mitochondria Different-Phenotype (%),[2],45% and 49%
same,Population Mitotic Cells (%),[2],56% and 48%
same,Population Normal (%),[2],92%
same,Population Pyknosed Nuclei (%),[2],18% and 15%
same,Population Tubulin-Different-Phenotype (%),[2],35% and 26%
same,Total Cell Count,[2],313 and 327
same,Population Apoptotic (%),[3],27% and 31%
same,Population Fragmented Nuclei (%),[3],9% and 7%
same,Population Healthy Nuclei (%),[3],79% and 83%
same,Population Hoechst High Intensity Objects (%),[3],4% and 7%
same,Population Membrane Permeable-Phenotype (%),[3],0%
same,Population Mitochondria Different-Phenotype (%),[3],28% and 52%
same,Population Mitotic Cells (%),[3],72% and 68%
same,Population Normal (%),[3],95% and 92%
same,Population Pyknosed Nuclei (%),[3],10% and 8%
same,Population Tubulin-Different-Phenotype (%),[3],26% and 21%
same,Total Cell Count,[3],604 and 491
same,Population Apoptotic (%),[4],33% and 39%
same,Population Fragmented Nuclei (%),[4],8%
same,Population Healthy Nuclei (%),[4],75% and 79%
same,Population Hoechst High Intensity Objects (%),[4],5% and 6%
same,Population Membrane Permeable-Phenotype (%),[4],0%
same,Population Mitochondria Different-Phenotype (%),[4],34% and 40%
same,Population Mitotic Cells (%),[4],66% and 60%
same,Population Normal (%),[4],94% and 93%
same,Population Pyknosed Nuclei (%),[4],16% and 12%
same,Population Tubulin-Different-Phenotype (%),[4],31% and 20%
same,Total Cell Count,[4],369 and 422
same,Population Apoptotic (%),[5],23% and 19%
same,Population Fragmented Nuclei (%),[5],13% and 14%
same,Population Healthy Nuclei (%),[5],79%
same,Population Hoechst High Intensity Objects (%),[5],2% and 5%
same,Population Membrane Permeable-Phenotype (%),[5],1% and 0%
same,Population Mitochondria Different-Phenotype (%),[5],16% and 26%
same,Population Mitotic Cells (%),[5],76% and 80%
same,Population Normal (%),[5],97% and 94%
same,Population Pyknosed Nuclei (%),[5],7% and 6%
same,Population Tubulin-Different-Phenotype (%),[5],14% and 13%
same,Total Cell Count,[5],998 and 673
same,Population Apoptotic (%),[6],24% and 39%
same,Population Fragmented Nuclei (%),[6],9% and 11%
same,Population Healthy Nuclei (%),[6],79% and 82%
same,Population Hoechst High Intensity Objects (%),[6],3% and 5%
same,Population Membrane Permeable-Phenotype (%),[6],2%
same,Population Mitochondria Different-Phenotype (%),[6],25% and 23%
same,Population Mitotic Cells (%),[6],75% and 60%
same,Population Normal (%),[6],96% and 94%
same,Population Pyknosed Nuclei (%),[6],10% and 6%
same,Population Tubulin-Different-Phenotype (%),[6],22% and 24%
same,Total Cell Count,[6],479 and 555
CN(C)C/C=C/C(=O)Nc1ccc(C(=O)N2CCCC(Nc3ncc(Cl)c(-c4c[nH]c5ccccc45)n3)C2)cc1 (stereo not drawn),Population Apoptotic (%),[1],46% and 63%
same,Population Fragmented Nuclei (%),[1],8% and 6%
same,Population Healthy Nuclei (%),[1],55% and 64%
same,Population Hoechst High Intensity Objects (%),[1],30% and 23%
same,Population Membrane Permeable-Phenotype (%),[1],0%
same,Population Mitochondria Different-Phenotype (%),[1],87% and 89%
same,Population Mitotic Cells (%),[1],53% and 36%
same,Population Normal (%),[1],69% and 76%
same,Population Pyknosed Nuclei (%),[1],35% and 29%
same,Population Tubulin-Different-Phenotype (%),[1],69% and 70%
same,Total Cell Count,[1],227 and 231
same,Population Apoptotic (%),[2],62% and 77%
same,Population Fragmented Nuclei (%),[2],12% and 7%
same,Population Healthy Nuclei (%),[2],57% and 64%
same,Population Hoechst High Intensity Objects (%),[2],35% and 29%
same,Population Membrane Permeable-Phenotype (%),[2],0%
same,Population Mitochondria Different-Phenotype (%),[2],95%
same,Population Mitotic Cells (%),[2],37% and 22%
same,Population Normal (%),[2],64% and 70%
same,Population Pyknosed Nuclei (%),[2],30% and 28%
same,Population Tubulin-Different-Phenotype (%),[2],79% and 81%
same,Total Cell Count,[2],269 and 181
same,Population Apoptotic (%),[3],72% and 74%
same,Population Fragmented Nuclei (%),[3],15% and 9%
same,Population Healthy Nuclei (%),[3],62% and 67%
same,Population Hoechst High Intensity Objects (%),[3],27% and 26%
same,Population Membrane Permeable-Phenotype (%),[3],0%
same,Population Mitochondria Different-Phenotype (%),[3],85% and 89%
same,Population Mitotic Cells (%),[3],27% and 25%
same,Population Normal (%),[3],72% and 73%
same,Population Pyknosed Nuclei (%),[3],22% and 23%
same,Population Tubulin-Different-Phenotype (%),[3],74% and 70%
same,Total Cell Count,[3],222 and 207
same,Population Apoptotic (%),[4],74% and 88%
same,Population Fragmented Nuclei (%),[4],19% and 10%
same,Population Healthy Nuclei (%),[4],55% and 68%
same,Population Hoechst High Intensity Objects (%),[4],49% and 34%
same,Population Membrane Permeable-Phenotype (%),[4],0%
same,Population Mitochondria Different-Phenotype (%),[4],96% and 98%
same,Population Mitotic Cells (%),[4],25% and 11%
same,Population Normal (%),[4],50% and 65%
same,Population Pyknosed Nuclei (%),[4],24% and 20%
same,Population Tubulin-Different-Phenotype (%),[4],52% and 77%
same,Total Cell Count,[4],314 and 197
same,Population Apoptotic (%),[5],67% and 81%
same,Population Fragmented Nuclei (%),[5],16% and 6%
same,Population Healthy Nuclei (%),[5],59% and 65%
same,Population Hoechst High Intensity Objects (%),[5],30% and 26%
same,Population Membrane Permeable-Phenotype (%),[5],0%
same,Population Mitochondria Different-Phenotype (%),[5],79% and 95%
same,Population Mitotic Cells (%),[5],32% and 18%
same,Population Normal (%),[5],69% and 73%
same,Population Pyknosed Nuclei (%),[5],23% and 27%
same,Population Tubulin-Different-Phenotype (%),[5],71% and 74%
same,Total Cell Count,[5],239 and 184
same,Population Apoptotic (%),[6],55% and 80%
same,Population Fragmented Nuclei (%),[6],62% and 47%
same,Population Healthy Nuclei (%),[6],14% and 30%
same,Population Hoechst High Intensity Objects (%),[6],67% and 58%
same,Population Membrane Permeable-Phenotype (%),[6],0%
same,Population Mitochondria Different-Phenotype (%),[6],100% and 94%
same,Population Mitotic Cells (%),[6],44% and 20%
same,Population Normal (%),[6],32% and 41%
same,Population Pyknosed Nuclei (%),[6],23% and 21%
same,Population Tubulin-Different-Phenotype (%),[6],23% and 57%
same,Total Cell Count,[6],361 and 277
COc1cc2nc(N3CCN(C(=O)COc4c(OC)cccc4C(C)C)CC3)nc(N)c2cc1OC.Cl.Cl,Population Apoptotic (%),[1],35% and 46%
same,Population Fragmented Nuclei (%),[1],12% and 8%
same,Population Healthy Nuclei (%),[1],77% and 81%
same,Population Hoechst High Intensity Objects (%),[1],5% and 4%
same,Population Membrane Permeable-Phenotype (%),[1],0%
same,Population Mitochondria Different-Phenotype (%),[1],48% and 58%
same,Population Mitotic Cells (%),[1],64% and 53%
same,Population Normal (%),[1],94% and 95%
same,Population Pyknosed Nuclei (%),[1],9%
same,Population Tubulin-Different-Phenotype (%),[1],23% and 18%
same,Total Cell Count,[1],402 and 365
same,Population Apoptotic (%),[2],52% and 57%
same,Population Fragmented Nuclei (%),[2],13% and 14%
same,Population Healthy Nuclei (%),[2],69% and 67%
same,Population Hoechst High Intensity Objects (%),[2],25% and 18%
same,Population Membrane Permeable-Phenotype (%),[2],1% and 3%
same,Population Mitochondria Different-Phenotype (%),[2],74% and 66%
same,Population Mitotic Cells (%),[2],48% and 42%
same,Population Normal (%),[2],74% and 81%
same,Population Pyknosed Nuclei (%),[2],17% and 18%
same,Population Tubulin-Different-Phenotype (%),[2],81% and 66%
same,Total Cell Count,[2],386 and 286
same,Population Apoptotic (%),[3],35% and 42%
same,Population Fragmented Nuclei (%),[3],11% and 8%
same,Population Healthy Nuclei (%),[3],77% and 84%
same,Population Hoechst High Intensity Objects (%),[3],5% and 2%
same,Population Membrane Permeable-Phenotype (%),[3],0%
same,Population Mitochondria Different-Phenotype (%),[3],27% and 44%
same,Population Mitotic Cells (%),[3],64% and 57%
same,Population Normal (%),[3],95% and 97%
same,Population Pyknosed Nuclei (%),[3],10% and 7%
same,Population Tubulin-Different-Phenotype (%),[3],19% and 16%
same,Total Cell Count,[3],540 and 472
same,Population Apoptotic (%),[4],42% and 51%
same,Population Fragmented Nuclei (%),[4],14% and 13%
same,Population Healthy Nuclei (%),[4],64% and 59%
same,Population Hoechst High Intensity Objects (%),[4],29% and 39%
same,Population Membrane Permeable-Phenotype (%),[4],2%
same,Population Mitochondria Different-Phenotype (%),[4],68% and 72%
same,Population Mitotic Cells (%),[4],57% and 48%
same,Population Normal (%),[4],70% and 60%
same,Population Pyknosed Nuclei (%),[4],21% and 27%
same,Population Tubulin-Different-Phenotype (%),[4],69% and 63%
same,Total Cell Count,[4],498 and 286
same,Population Apoptotic (%),[5],28% and 11%
same,Population Fragmented Nuclei (%),[5],16% and 15%
same,Population Healthy Nuclei (%),[5],76% and 78%
same,Population Hoechst High Intensity Objects (%),[5],2% and 3%
same,Population Membrane Permeable-Phenotype (%),[5],1% and 0%
same,Population Mitochondria Different-Phenotype (%),[5],18%
same,Population Mitotic Cells (%),[5],71% and 88%
same,Population Normal (%),[5],97% and 96%
same,Population Pyknosed Nuclei (%),[5],6%
same,Population Tubulin-Different-Phenotype (%),[5],11% and 12%
same,Total Cell Count,[5],930 and 737
same,Population Apoptotic (%),[6],31% and 30%
same,Population Fragmented Nuclei (%),[6],18% and 17%
same,Population Healthy Nuclei (%),[6],56% and 59%
same,Population Hoechst High Intensity Objects (%),[6],41% and 46%
same,Population Membrane Permeable-Phenotype (%),[6],3% and 1%
same,Population Mitochondria Different-Phenotype (%),[6],48% and 49%
same,Population Mitotic Cells (%),[6],68% and 69%
same,Population Normal (%),[6],58% and 53%
same,Population Pyknosed Nuclei (%),[6],25% and 23%
same,Population Tubulin-Different-Phenotype (%),[6],56% and 38%
same,Total Cell Count,[6],660 and 430
